E-selectin induc = induces E-selectin expression in human endothelial cells; HUVEC E-selectin immunofluorescence imaging; normalized: neutral wells 0, TNF-alpha wells 100; P16581; AID 686992; hit rate 0.37% among 260,000; activation, % at 7.58 µM;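 active = mean E-selectin-positive cell signal at least 10% of the positive control, reached in at least 60% of replicates, without over 20% cell loss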
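assay system = HUVEC, human umbilical vein endothelial cells | input = 3,000 HUVEC seeded per well | medium = EGM-2 growth medium on 0.1% gelatin-coated wells | dosing = one compound dose added by pin transfer | signal = immunofluorescence imaging | read-out basis = % PE-positive cells | control set = TNF-alpha, DMSO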
DENV2 CPE = DENV2-induced cell death inhibition; hit rate 1.7% among 350,000; CPE inhibition, % at 9.99 µM; DENV2-infected cells, cytopathic effect rescue, plate reader; in the data active = CPE inhibition above about 20%, passing the limit was not always enough; tested in BHK-21 cells
SIRT5 block = blocks human SIRT5 desuccinylation of peptide. AID 652115. inhibition, % at 15 µM. Purified SirT5, succinyl-peptide AMC, trypsin-coupled fluorescence. hit rate 1.1% among 330,000. Q9NXA8; in the data active = inhibition above about 15%
A number is an active result; ! = a repeat was not active. In the library only some 2.8% were active in any assay of this set; here they are far more common.

Results for COc1cc(SC)ccc1C(=O)Nc1cccc(S(=O)(=O)NC2=NCCC2)c1 ?
E-selectin induc: inactive; DENV2 CPE: inconclusive; SIRT5 block: 15.3

How did Cc1ccc(S(=O)(=O)N(C)C[C@H]2Oc3c(NS(=O)(=O)c4ccc(Cl)cc4)cccc3C(=O)N([C@@H](C)CO)C[C@H]2C)cc1 do in these assays?
E-selectin induc: inactive; DENV2 CPE: 74.4; SIRT5 block: inactive

Results for C[C@@H]1CN([C@@H](C)CO)S(=O)(=O)c2ccc(C#CC3(O)CCCC3)cc2O[C@H]1CN(C)C(=O)c1ccccc1 ?
E-selectin induc: inactive; DENV2 CPE: inactive; SIRT5 block: inactive

What do the screens show for `CC(C)c1ccc(Nc2ncc3c(n2)CCN(C(=O)Nc2ccc(F)c(Cl)c2)C3)cc1`?
E-selectin induc: inactive; DENV2 CPE: 20.1; SIRT5 block: inactive

How did C[C@@H]1CCCCO[C@@H](CN(C)C(=O)Nc2ccc3c(c2)OCO3)[C@@H](C)CN([C@H](C)CO)C(=O)c2cc(NC(=O)NC3CCCCC3)ccc2O1 do in these assays?
E-selectin induc: inactive

What do the screens show for `Cn1c(=O)c2cc(NC(=O)NCc3ccccc3)ccc2n1Cc1cccc(C(F)(F)F)c1`?
E-selectin induc: inactive; DENV2 CPE: inactive

How did CC(C)NC(=O)N(C)C[C@@H]1Oc2cc(C#CCN(C)C)ccc2S(=O)(=O)N([C@@H](C)CO)C[C@H]1C do in these assays?
E-selectin induc: inactive; DENV2 CPE: inactive; SIRT5 block: inactive

How did C[C@@H]1CN([C@H](C)CO)C(=O)c2cc(NC(=O)Cc3cn(C)c4ccccc34)ccc2O[C@H]1CN(C)S(=O)(=O)c1ccc(Cl)cc1 do in these assays?
E-selectin induc: inactive; DENV2 CPE: inactive; SIRT5 block: inactive

How did COc1ccc(NC(=O)Nc2ccc3c(c2)C(=O)N([C@H](C)CO)C[C@H](C)[C@@H](CN(C)Cc2ccc4c(c2)OCO4)O3)cc1 do in these assays?
E-selectin induc: inactive; DENV2 CPE: inactive; SIRT5 block: 16

Results for Cc1ccccc1S(=O)(=O)N1[C@@H](c2ccc(Br)cc2)C(C(=O)O)=CC[C@H]1c1ccc(Cl)cc1 ?
E-selectin induc: inactive; DENV2 CPE: inactive; SIRT5 block: inactive

How did C[C@H]1CN([C@@H](C)CO)C(=O)c2cc(NC(=O)NC3CCCCC3)ccc2O[C@@H]1CN(C)C(=O)Nc1ccc(C(F)(F)F)cc1 do in these assays?
E-selectin induc: inactive; DENV2 CPE: inactive; SIRT5 block: inactive

How did C[C@H](CO)N1C[C@H](C)[C@H](CN(C)C)Oc2cc(C3=CCCC3)ccc2S1(=O)=O do in these assays?
E-selectin induc: inactive; DENV2 CPE: inactive; SIRT5 block: inactive

How did OC(CN1CCN(c2cccc(Cl)c2)CC1)c1ccc(F)cc1 (centres undefined) do in these assays?
E-selectin induc: inactive; DENV2 CPE: 49; SIRT5 block: inactive

How did CC1(C)CC(=O)C2=C(C1)c1c(ccc3ccccc13)NC2c1ccc(C(=O)O)cc1 (centres undefined) do in these assays?
DENV2 CPE: inactive; SIRT5 block: inactive

How did C[C@H](CO)N1C[C@H](C)[C@@H](CN(C)C(=O)Nc2ccc(F)cc2)OCc2ccccc2-c2c(n(C)c3ccccc23)C1=O do in these assays?
E-selectin induc: inactive; DENV2 CPE: inactive; SIRT5 block: 15

How did N=C1S/C(=C\c2ccc(-c3ccccc3C(=O)O)o2)C(=O)N1c1ccc2c(c1)OCO2 do in these assays?
DENV2 CPE: inactive; SIRT5 block: inactive

Results for COc1cccc(C2=CC(=O)C(C(C)(C)C)N2C(C)(C)C)c1 (centres undefined) ?
E-selectin induc: inactive; DENV2 CPE: 41.4

What do the screens show for `COc1cccc(C(=O)Nc2ccc3c(c2)OC[C@@H](C)NC[C@@H](C)[C@@H](OC)CN(C)C3=O)c1`?
E-selectin induc: inactive; DENV2 CPE: inactive; SIRT5 block: inactive

How did O=S(=O)(N[C@@H]1CC[C@H](CCn2cc(C3(O)CCCC3)nn2)O[C@H]1CO)c1ccc(F)cc1 do in these assays?
E-selectin induc: inactive; DENV2 CPE: inconclusive; SIRT5 block: inactive

Results for CCS(=O)(=O)N1CC2(C1)[C@H](c1ccccc1)[C@H](CO)N2C(=O)C1CC1 ?
E-selectin induc: inactive; DENV2 CPE: inactive; SIRT5 block: inactive

What do the screens show for `COCC(=O)Nc1ccc2c(c1)C(=O)N(C)[C@@H]1CC[C@@H](CC(=O)NC3Cc4ccccc4C3)O[C@@H]1CO2`?
E-selectin induc: inactive; DENV2 CPE: inactive; SIRT5 block: inactive

What do the screens show for `CC=Cc1ccc2n(c1=O)C[C@H]1[C@H](CO)[C@@H](C(=O)NCc3ccccc3F)N(S(C)(=O)=O)[C@@H]21` (mixture of isomers)?
E-selectin induc: inactive; DENV2 CPE: inactive; SIRT5 block: inactive

What do the screens show for `COCC(=O)Nc1ccc2c(c1)[C@@H]1C[C@H](CC(=O)NCc3ccccc3OC)O[C@H](CO)[C@@H]1O2`?
E-selectin induc: inactive; DENV2 CPE: inactive; SIRT5 block: inactive
